# Unmarked numbers belong to inactive results. Results filed as inconclusive are left out. Activity calls are given as the source filed them.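 The calls were made as follows, unless noted: active = growth inhibition above 25% in both replicates, a cutoff set 3 SD above the mean; inconclusive = above 25% in only one replicate; inactive = the rest.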
# Experiments:
# [1] = OD615 S. cerevisiae growth inhibition, permissive medium, pilot counter-assay, permissive growth control for S. cerevisiae lifespan shortening project (AID 705); details: OD615, 24 h, at 10 µM, stronger effect = higher value
# Summary of the method: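 System: S. cerevisiae with engineered DeaD lifespan system / Measured by: absorbance (optical density) at 615 nm / Read-out: reduction in yeast growth (OD615) / Times: 4 h cell pre-growth, 24 h exposure at 30 °C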
# [2] = Restrictive medium S. cerevisiae growth inhibition, OD615, pilot screen of yeast lifespan reduction project, restrictive growth control (AID 706;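 active = growth inhibition above a set limit, 3 SD over mean compound inhibition, in both replicates, cut at about 43% in these data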;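 also: modified DeaD lifespan yeast strain shifted to restrictive glucose medium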); details: OD615, 48 h, at 10 µM, stronger effect = higher value
# Summary of the method: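 System: Engineered S. cerevisiae DeaD strain | Buffer or medium: Glucose-based CSMM-D restrictive medium | Schedule: 4 h pre-incubation, 48 h exposure at 30 °C | Technique: Optical density at 615 nm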
# [3] = viability gain of MRP-1-high H69AR cells under doxorubicin, pilot screen, MRP-1 activator project, CellTiter-Glo, duplicate (AID 807;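 active = viability increase at or above a cutoff of the median across tested compounds plus 3 SD, cut at about 8.5% in these data, passing the limit was not always enough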;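 also: compound pretreatment 18-22 h then 72 h combined with doxorubicin; 0% = doxorubicin alone and 100% = vehicle without doxorubicin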); details: H69AR viability with doxorubicin, CellTiter-Glo luminescence; at 10 µM; stronger effect = higher value
# [4] = growth suppression of beta-catenin knockout HCT116, pilot screen, human colon tumor cells (AID 823;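 active = cell viability at or below a set limit in both duplicate runs, the limit being the all-compound median minus 4 SD, cut at about 23% in these data, passing the limit was not always enough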;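 also: 0% = wells killed by 20 µM Hyamine and 100% = untreated DMSO cell wells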); details: CellTiter-Glo, 60 h, at 10 µM, stronger effect = lower value
# [5] = growth suppression of PTEN-deleted HCT116, pilot screen, cell-based, HCT116 clonal line, CellTiter-Glo (AID 824;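 active = viability at or below 27.92% in each of two runs, the all-compound median minus 4 SD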;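 also: 0% = 20 µM Hyamine control and 100% = vehicle cell control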); details: 60 h, at 10 µM, stronger effect = lower value
# [6] = inhibitors of the yeast RAM network, pilot screen, dse1pr::URA3 reporter, 5-FOA selection (AID 869;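 active = inhibition over a set limit, the all-compound mean plus 3 SD, in both replicate runs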;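 also: 0% = DMSO wells with no growth and 100% = 10 µM 1-NA-PP1 with full growth; RAM network block rescues cells from 5-FOA so hits raise OD615 growth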); details: S. cerevisiae dse1pr::URA3 5-FOA growth, OD615, 2 d; at 10 µM; stronger effect = higher value; strain carries analog-sensitive mutant Cbk1 kinase
# [7] = RAM signaling pathway blockade in yeast – S. cerevisiae, Pdr1DBD-CYC8 efflux-inhibited sensitized strain, primary screen (AID 1298;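 active = RAM network inhibition above 8.4% in each of two replicates, 3 SD over the compound average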;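 also: 0% = DMSO untreated cells without growth and 100% = 10 µM 1-NA-PP1 full growth; higher means more yeast growth rescued from 5-FOA killing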); details: S. cerevisiae cbk1-as DSE1-URA3 strain, 5-FOA growth OD615, 2 d; at 50 µM; stronger effect = higher value
SMILES,growth inhibition [1] [%],growth inhibition [2] [%],viability increase [3] [%],viability [4],viability [5],inhibition [6] [%],RAM network inhibition [7] [%]
Cc1cc(C(=O)N2CCN(C(c3ccccc3)c3ccccc3)CC2)on1,-11.2,-5.41,0.42,89.7%,76.7%,2.04,3.7
CCNC(=O)CN(Cc1ccccc1)S(=O)(=O)c1ccccc1,-5.21,13.1,0.61,89.3%,104%,0.615,1.94
Cc1nc2sc(C(c3ccco3)N3CCN(c4ccc(F)cc4)CC3)c(O)n2n1 (stereo unspecified),0.055,-7.21,-0.62,107%,99.9%,1.52,3.54
CC(=O)C(C)Oc1ccc2c3c(c(=O)oc2c1)CCCC3 (stereo unspecified),-6.26,9.38,0.37,93%,91.1%,2.3,0.72
COc1ccc(OCCSc2ncnc3nc[nH]c23)cc1,2.66,22.4,-3.5,86.6%,81.3%,3.27,4.46
CCOCCCNC(=O)c1cn(C)c2ccc(S(=O)(=O)N(C)C3CCCCC3)cc2c1=O,-5.04,-14.3,-4.93,108%,101%,0.93,-0.73
CC(=O)Nc1ccc(NC(=O)c2oc3cc(C)c(C)cc3c2C)cc1,-7.1,-17,-0.82,104%,96.4%,2.38,5.95
COc1ccc(NC(=O)C2CCCN2S(=O)(=O)c2ccc(F)cc2)cc1 (stereo unspecified),-11.8,-12.7,-0.14,109%,99.2%,1.87,-1.32
CC1(C)CC(=O)C=C(Nc2ccccc2F)C1,-10.4,-10.5,-2.25,111%,98.3%,-0.01,1.22
COc1ccc(CSc2nnnn2C)cc1F,-3.21,4.8,-0.89,91.4%,95%,2.62,-0.46
C/C(=C1\SC(N2CCOCC2)=NC1=O)c1ccccc1,-19.6,-10.6,-2.49,97%,102%,0.76,1.09
COc1ccc(OC)c2sc(NC(=O)C3=COCCO3)nc12,-14.8,0.525,-2.76,93%,90.9%,0.98,3.16
COc1cccc(C2c3c(oc4ccccc4c3=O)C(=O)N2c2ccccn2)c1 (stereo unspecified),-2.5,-15.9,0.48,92.4%,97.2%,0.28,4.39
CCOc1ccc(NC(=O)c2ccc(N)cc2)cc1,-1.98,-14.4,-2.73,91.8%,89.2%,2.77,2.88
O=C(c1c(Cl)nc2sccn12)N1CCN(c2cccc(Cl)c2)CC1,0.85,18.6,-4.96,13.8% (active),17.8% (active),0.91,5.21
O=C(CSc1nc2c(c(=O)n1-c1ccc(Cl)cc1)SCC2)N1CCOCC1,-10.3,-2.5,-2.79,97.6%,101%,-0.06,-0.16
CCC(NC(=O)c1ccccc1NC(=O)c1ccco1)C(=O)NC1CCCCC1 (stereo unspecified),-4.2,7.98,-2.29,89.1%,98.3%,1.35,2.08
Cc1cc(Cl)ccc1NC(=O)CSc1nnc(-c2ccncc2)n1Cc1ccco1,5.41,25,0.37,92.5%,93.9%,1,3.58

# — PubChem BioAssay
